Laboratory results: ChEMBL document CHEMBL1148799, “Solid-phase synthesis and insights into structure-activity relationships of safinamide analogues as potent and selective inhibitors of type B monoamine oxidase” (J Med Chem, 2007)
pIC50: −log10 of the molar value.

Legend:
Rattus norvegicus = species on record: Rattus norvegicus; experiment: Selectivity index, ratio of IC50 for rat brain mitochondria MAOA to IC50 for rat brain mitochondria MAOB
Outline: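 IC50(MAO-A)/IC50(MAO-B). Both come from radioenzymatic assays on rat brain mitochondria after 30 min inhibitor preincubation at 37 °C, pH 7.40. MAO-A used 5 µM ¹⁴C-5-HT for 30 min; MAO-B used 0.5 µM ¹⁴C-PEA for 10 min. IC50s from nonlinear regression of duplicate 5–8-point curves.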

[1] = target: T1, Amine oxidase [flavin-containing] A (Rattus norvegicus, UniProt P21396); experiment: Inhibition of rat brain mitochondria MAOA by radioenzymatic assay
T1 sequence (P21396 whole entry): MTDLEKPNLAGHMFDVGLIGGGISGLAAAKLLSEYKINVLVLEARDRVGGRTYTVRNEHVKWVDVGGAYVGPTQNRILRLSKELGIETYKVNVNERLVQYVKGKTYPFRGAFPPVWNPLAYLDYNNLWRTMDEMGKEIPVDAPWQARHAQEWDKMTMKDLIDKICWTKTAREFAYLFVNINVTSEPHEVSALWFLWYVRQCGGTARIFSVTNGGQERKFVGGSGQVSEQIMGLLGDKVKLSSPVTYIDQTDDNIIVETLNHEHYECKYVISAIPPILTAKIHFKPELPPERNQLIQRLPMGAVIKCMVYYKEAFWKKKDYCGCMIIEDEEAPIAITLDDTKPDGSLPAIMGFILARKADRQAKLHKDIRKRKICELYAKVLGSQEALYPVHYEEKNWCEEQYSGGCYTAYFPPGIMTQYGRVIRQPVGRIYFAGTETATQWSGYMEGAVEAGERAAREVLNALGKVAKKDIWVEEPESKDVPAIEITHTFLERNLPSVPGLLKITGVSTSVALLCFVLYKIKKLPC
Outline: (§1)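 Rat brain mitochondrial pellet (500 µg protein) in 0.1 M phosphate buffer, pH 7.40, preincubated 30 min at 37 °C with inhibitor (as methanesulfonate salt) or buffer. Then 5 µM ¹⁴C-5-HT for 30 min at 37 °C, stopped with HCl. Ether-extracted acidic metabolites counted by liquid scintillation. IC50 by nonlinear regression from 5–8 concentrations (10^-10–10^-5 M) in duplicate, or % inhibition at one concentration.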

[2] = target: T2, Amine oxidase [flavin-containing] B (Rattus norvegicus, UniProt P19643); experiment: Inhibition of rat brain mitochondria MAOB by radioenzymatic assay
T2 sequence (P19643 whole entry): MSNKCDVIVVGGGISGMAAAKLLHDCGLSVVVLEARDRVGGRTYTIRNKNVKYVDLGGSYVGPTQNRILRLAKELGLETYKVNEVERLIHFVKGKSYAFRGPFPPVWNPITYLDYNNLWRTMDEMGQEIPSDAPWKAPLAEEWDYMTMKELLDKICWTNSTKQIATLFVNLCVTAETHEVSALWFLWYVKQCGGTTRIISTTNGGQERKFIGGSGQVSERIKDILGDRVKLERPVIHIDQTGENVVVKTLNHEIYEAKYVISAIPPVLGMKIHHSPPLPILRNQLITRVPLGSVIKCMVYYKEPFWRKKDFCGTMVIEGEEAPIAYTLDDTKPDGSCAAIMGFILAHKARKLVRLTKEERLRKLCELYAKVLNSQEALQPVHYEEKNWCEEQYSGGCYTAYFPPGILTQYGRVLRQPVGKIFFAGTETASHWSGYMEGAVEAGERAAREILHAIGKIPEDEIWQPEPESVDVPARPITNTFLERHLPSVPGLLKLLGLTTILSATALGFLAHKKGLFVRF
Outline: as §1, with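 “Then 0.5” for “Then 5”, “µM ¹⁴C-PEA” for “µM ¹⁴C-5-HT”, “for 10” for “for 30”, “with perchloric acid. Toluene-extracted” for “with HCl. Ether-extracted acidic”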

[3] = target: T2, Amine oxidase [flavin-containing] B; experiment: Inhibition of rat brain mitochondria MAOB at 10 uM by radioenzymatic assay
Outline: as §1, with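 “Then 0.5” for “Then 5”, “µM ¹⁴C-PEA” for “µM ¹⁴C-5-HT”, “for 10” for “for 30”, “with perchloric acid. Toluene-extracted” for “with HCl. Ether-extracted acidic”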

[4] = target: T1, Amine oxidase [flavin-containing] A; experiment: Inhibition of rat brain mitochondria MAOA at 100 uM by radioenzymatic assay; outline: as §1

Selectivity index (Rattus norvegicus) | pIC50 [1] | pIC50 [2] | inhibition at 10 µM [3] | inhibition at 100 µM [4] | SMILES
90 | 4.14 | 6.10 |  |  | C[C@@H](NCc1ccc(OCc2cccc(Cl)c2)cc1)C(N)=O
 |  |  | 37% | 22% | C[C@H](NCc1ccc(OCc2ccc([N+](=O)[O-])cc2)cc1)C(N)=O
188 | 4.35 | 6.62 |  |  | C[C@@H](C(N)=O)N1CCc2cc(OCc3cccc(F)c3)ccc2C1
2940 | 4.30 | 7.77 |  |  | C[C@H](C(N)=O)N1CCc2cc(OCc3cccc(F)c3)ccc2C1
388 | 4.00 | 6.59 |  |  | C[C@H](NCc1ccc(OCc2ccccc2)cc1)C(N)=O
3460 |  | 7.48 |  |  | C[C@H](NCc1ccc(OCc2cccc(Cl)c2)cc1)C(N)=O
 |  | 5.15 |  | 38% | NC(=O)[C@H](CO)NCc1ccc(OCc2ccc([N+](=O)[O-])cc2)cc1
 |  | 5.00 |  | 33% | NC(=O)[C@@H](NCc1ccc(OCc2cccc(Cl)c2)cc1)c1ccccc1
2.7 | 5.07 | 5.50 |  |  | NC(=O)CNCc1ccc(OCc2ccccc2)cc1
 |  | 4.13 |  | 35% | NC(=O)[C@@H](NCc1ccc(OCc2ccccc2)cc1)c1ccccc1
 |  |  | 34% | 27% | NC(=O)[C@@H](NCc1ccc(OCc2ccc(Cl)cc2)cc1)c1ccccc1
220 | 4.05 | 6.39 |  |  | NC(=O)[C@H](CO)NCc1ccc(OCc2ccccc2)cc1
109 | 4.43 | 6.47 |  |  | NC(=O)CNCc1ccc(OCc2cccc(Cl)c2)cc1
3.4 | 4.47 | 5.00 |  |  | NC(=O)[C@@H](NCc1ccc(OCc2cccc(F)c2)cc1)c1ccccc1
2.3 | 4.67 | 5.04 |  |  | NC(=O)CNCc1ccc(OCc2ccc([N+](=O)[O-])cc2)cc1
1.7 | 4.91 | 5.15 |  |  | NC(=O)CNCc1ccc(OCc2ccc(Cl)cc2)cc1
909 | 4.00 |  |  |  | NC(=O)[C@@H](CO)NCc1ccc(OCc2cccc(Cl)c2)cc1
714 | 4.00 |  |  |  | NC(=O)[C@H](CO)NCc1ccc(OCc2cccc(F)c2)cc1
 |  |  | 4% | 16% | NC(=O)[C@@H](NCc1ccc(OCc2ccc([N+](=O)[O-])cc2)cc1)c1ccccc1
6.1 | 4.87 | 5.65 |  |  | NC(=O)CNCc1ccc(OCc2cccc(F)c2)cc1
 |  | 5.66 |  | 37% | C[C@H](NCc1ccc(OCc2ccc(Cl)cc2)cc1)C(N)=O
1970 |  | 7.37 |  |  | NC(=O)[C@H](CO)NCc1ccc(OCc2cccc(Cl)c2)cc1
 |  | 5.96 |  | 47% | NC(=O)[C@H](CO)NCc1ccc(OCc2ccc(Cl)cc2)cc1

SMILES | Selectivity index (Rattus norvegicus) | pIC50 [1] | pIC50 [2] | inhibition at 10 µM [3] | inhibition at 100 µM [4]
C[C@@H](NCc1ccc(OCc2cccc(F)c2)cc1)C(N)=O |  | 4.38 |  |  | 
